Measurements published in ChEMBL document CHEMBL1133351, “Synthesis and evaluation of vitamin D-based cationic lipids for gene delivery in vitro” (2000).

Assays:
HeLa = experiment: Transfection activity of compound was tested in human cervical adenocarcinoma (HeLa) cells (Level of luciferase gene expression is expressed as mean of relative light units (RLU) per well); type: functional
In short: (§1)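 Cationic lipid:DOPE (1:1 molar) films hydrated in PBS pH 7.4 (5 mM cationic lipid), bath-sonicated. pCMV-Luc (CMV-driven firefly luciferase) 1 µg in serum-free CHO-S-SFM mixed with 5 nmol lipid in HBSS, 5–10 min RT. Cells 5×10^4/well seeded 24 h prior; 5 h exposure, then FBS; medium replaced at 24 h; lysed 24 h later; luciferase luminescence (10 s), RLU/well, mean of triplicates.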

HEK293 = experiment: Transfection activity of compound was tested in human embryonic kidney (293) cells (Level of luciferase gene expression is expressed as mean of relative light units (RLU) per well); type: functional; in short: as §1
[1] = Transfection activity of compound was tested in lewis lung carcinoma (3LL) cells (Level of luciferase gene expression is expressed as mean of relative light units (RLU) per well); type: functional, cell-based; details: Mus musculus; in short: as §1
NIH3T3 = experiment: Transfection activity of compound was tested in murine embryonic fibroblast (NIH3T3) cells (Level of luciferase gene expression is expressed as mean of relative light units (RLU) per well); type: functional, Mus musculus; in short: as §1

| SMILES | RLU/well (HeLa) | RLU/well (HEK293) | RLU/well [1] | RLU/well (NIH3T3) |
| --- | --- | --- | --- | --- |
| C=C1CC[C@H](OC(=O)NCCN(C)C)C/C1=C/C=C1\CCC[C@]2(C)[C@@H]([C@H](C)/C=C/[C@H](C)C(C)C)CC[C@@H]12.Cl | 2.6e+06 | 3.9e+06 | 800000 | 270000 |
| C=C1CC[C@H](OC(=O)NCCCCN)C/C1=C/C=C1\CCC[C@]2(C)[C@@H]([C@H](C)CCCC(C)C)CC[C@@H]12.Cl | 1.7e+06 | 4.7e+07 | 820000 | 7.8e+06 |
| C=C1CC[C@H](OC(=O)NCC[N+](C)(C)C)C/C1=C/C=C1\CCC[C@]2(C)[C@@H]([C@H](C)CCCC(C)C)CC[C@@H]12.[I-] | 18000 | 560000 | 5300 | 570000 |
| C=C1CC[C@H](OC(=O)NCCCCN)C/C1=C/C=C1\CCC[C@]2(C)[C@@H]([C@H](C)/C=C/[C@H](C)C(C)C)CC[C@@H]12.Cl | 930000 | 6.3e+07 | 610000 | 2.1e+06 |
| C=C1CC[C@H](OC(=O)NCCN(C)C)C/C1=C/C=C1\CCC[C@]2(C)[C@@H]([C@H](C)CCCC(C)C)CC[C@@H]12.Cl | 290000 | 1.1e+06 | 220000 | 120000 |
| C=C1CC[C@H](OC(=O)NCCN(CCN)CCN)C/C1=C/C=C1\CCC[C@]2(C)[C@@H]([C@H](C)/C=C/[C@H](C)C(C)C)CC[C@@H]12.Cl | 540000 | 4.8e+07 | 590000 | 1.9e+06 |
| C=C1CC[C@H](OC(=O)NCC[N+](C)(C)C)C/C1=C/C=C1\CCC[C@]2(C)[C@@H]([C@H](C)/C=C/[C@H](C)C(C)C)CC[C@@H]12.[I-] | 38000 | 1.6e+06 | 4000 | 180000 |
| C=C1CC[C@H](OC(=O)NCCN(CCN)CCN)C/C1=C/C=C1\CCC[C@]2(C)[C@@H]([C@H](C)CCCC(C)C)CC[C@@H]12.Cl | 1.4e+06 | 3.2e+07 | 150000 | 690000 |
